The nature of series [1]: Cytotoxicity against mock-infected human MT4 cells after 96 hrs by MTT assay. The class given is cell-based. A digest of the protocol:
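Exponentially growing MT-4 cells were seeded at 1 × 10^5 cells/mL in RPMI-1640 with 10% FBS and held at 37 °C, 5% CO2 with serial compound dilutions. Viability was read by MTT after 96 h. CC50 from linear regression against untreated controls.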
On the technique in general: Tetrazolium dyes change colour on reduction, which living cells bring about.

A further series relates to Reovirus sp. Briefly: Antiviral activity against Reovirus type-1 infected in BHK21 cells assessed as inhibition of virus-induced cytopathogenicity after 3 to 4 days by MTT assay. The class given is functional, organism-based. As to conditions: BHK-21. Background: Cytopathic effects are the visible damage that an infection or toxin causes in cultured cells.
The test system of another series is Yellow fever virus. Description: Antiviral activity against Yellow fever virus infected in BHK21 cells assessed as inhibition of virus-induced cytopathogenicity after 3 to 4 days by MTT assay. As to conditions: BHK-21. The class given is functional, organism-based.
The subject of series [2] is Bovine viral diarrhea virus 1. Description: Antiviral activity against Bovine viral diarrhea virus infected in MDBK cells assessed as inhibition of virus-induced cytopathogenicity after 3 to 4 days by MTT assay. The class given is functional, organism-based. As to conditions: Bovine viral diarrhea virus isolates and strains.
Series [3] in a line: Cytotoxicity against mock-infected MDBK cells after 48 to 96 hrs by MTT assay. The following applies: cattle. The class given is cell-based, Bos taurus. A digest of the protocol:
(§1)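 Mock-infected MDBK (6 × 10^5 cells/mL; MEM-E, 10% horse serum, 1 mM pyruvate) or BHK (1 × 10^6 cells/mL; MEM-E, 10% FBS) cells were incubated at 37 °C, 5% CO2 with serial dilutions from 100 µM, 1:5. Viability by MTT after 48–96 h. CC50 from linear regression against untreated controls.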

For the next series, the system named is Human alphaherpesvirus 1. Description: Antiviral activity against HSV1 infected in african green monkey Vero 76 cells assessed as reduction in plaque number after 3 days by plaque reduction assay. The class given is functional, organism-based. The following applies: Human alphaherpesvirus 1, Vero, 72 h. Background: Plaque reduction counts the foci of infection that form in a cell layer.

Series [4] is described as follows: Cytotoxicity against mock-infected african green monkey Vero 76 cells after 48 to 96 hrs by MTT assay. The class given is cell-based. As to conditions: chlorocebus sabaeus, mock-infected Vero 76 cells.
For a further series, the system named is Coxsackievirus B5. Description: Antiviral activity against Coxsackievirus B5 infected in african green monkey Vero 76 cells assessed as reduction in plaque number after 3 days by plaque reduction assay. The class given is functional, organism-based. As to conditions: Enterovirus B, 72 h.
Series [5] can be described thus: Cytotoxicity against mock-infected BHK21 cells after 48 to 96 hrs by MTT assay. The class given is functional. As to conditions: Mesocricetus auratus, BHK-21. The procedure, abridged:
as §1

The test system of series [6] is Human immunodeficiency virus 1. Description: Antiviral activity against HIV1 infected in human MT4 cells assessed as inhibition of virus-induced cytopathogenicity after 4 days by MTT assay. The class given is functional, organism-based. As to conditions: Human immunodeficiency virus 1, MT4, 96 h. The procedure, abridged:
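MT-4 cells (1 × 10^4/well in RPMI) were infected acutely with HIV-1 IIIB, 100 CCID50 (m.o.i. 0.01), with serial dilutions from 100 µM, 1:5. After 4 days at 37 °C, protection from virus-induced cytopathogenicity was read by MTT. EC50 came from linear regression against untreated controls.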

In a further series the test system is Vaccinia virus. Description: Antiviral activity against Vaccinia Virus infected in african green monkey Vero 76 cells assessed as reduction in plaque number after 3 days by plaque reduction assay. The class given is functional, organism-based. As to conditions: Orthopoxvirus vaccinia, 72 h.
Series [7] has as its system Vesicular stomatitis virus. Description: Antiviral activity against Vesicular stomatitis virus infected in african green monkey Vero 76 cells assessed as reduction in plaque number after 2 days by plaque reduction assay. The class given is functional, organism-based. As to conditions: 48 h.
The next series has as its system Poliovirus 1. Briefly: Antiviral activity against Poliovirus type 1 Sabin strain infected in african green monkey Vero 76 cells assessed as reduction in plaque number after 2 days by plaque reduction assay. The class given is functional, organism-based. The following applies: Enterovirus C, 48 h.
Series [8] relates to Respiratory syncytial virus. Briefly: Antiviral activity against Respiratory syncytial virus infected in african green monkey Vero 76 cells assessed as reduction in plaque number after 5 days by plaque reduction assay. The class given is functional, organism-based. The following applies: human respiratory syncytial virus, 120 h.

In turn, `Clc1ccc2[nH]c(CCCC3NCC4CNCC3C4)nc2c1` (stereo not drawn) registered a 50% cytotoxic concentration (CC50) at 96 h in series [1] of more than 100 µM. Besides, the half-maximal effective concentration (EC50) is more than 100 µM in the series on Reovirus sp.; 25 µM in the series on Yellow fever virus; more than 100 µM in series [2]; more than 100 µM with Human alphaherpesvirus 1; more than 100 µM in the series on Coxsackievirus B5; more than 100 µM in [6]. For the same molecule, the EC50 (in the series with Vaccinia virus; in [7]; with Poliovirus 1; in [8]) was more than 100 µM in each case. Moreover, the 50% cytotoxic concentration (CC50) in series [3], in [4] and in series [5] was more than 100 µM in each case.

Turning to `COc1ccc2c(c1)nnn1c3cc(Cl)c(Cl)cc3nc21`, the CC50 at 96 h in series [1] is more than 100 µM. Also, the EC50 (in the series with Reovirus sp.; in the series on Yellow fever virus; in series [2]; in the series with Human alphaherpesvirus 1; in the series with Coxsackievirus B5; in series [6]) was more than 100 µM in each case. Moreover, the concentration for a half-maximal effect (EC50) (in the series on Vaccinia virus; in series [7]; in the series with Poliovirus 1; in series [8]) was more than 100 µM each time. The 50% cytotoxic concentration (CC50) in series [3], in [4] and in series [5] was more than 100 µM throughout.

Regarding `CC(=O)Nc1ccc(Cc2nc3cc(Cl)c(Cl)cc3[nH]2)cc1`, in series [1], the half-maximal cytotoxic concentration (CC50) at 96 h was more than 100 µM. The EC50 (in the series with Reovirus sp.; in the series with Yellow fever virus; in series [2]; with Human alphaherpesvirus 1; in the series on Coxsackievirus B5; in [6]) was more than 100 µM in each case. For the same molecule, the EC50 (in the series with Vaccinia virus; in [7]; in the series with Poliovirus 1; in [8]) was more than 100 µM in each case. In addition, the CC50 in series [3], in series [4] and in [5] was more than 100 µM in each case.

Regarding `COc1ccc(-c2nc3cc(C(F)(F)F)ccc3n2CCN(C)C)cc1`, the CC50 at 96 h in [1] is more than 100 µM. Besides, the EC50 (in the series on Reovirus sp.; in the series on Yellow fever virus; in series [2]; in the series on Human alphaherpesvirus 1; with Coxsackievirus B5; in [6]) was more than 100 µM each time. The EC50 (with Vaccinia virus; in series [7]; in the series on Poliovirus 1; in series [8]) was more than 100 µM in each case. Moreover, the half-maximal cytotoxic concentration (CC50) in [3], in series [4] and in series [5] was more than 100 µM throughout.

In series [1], `COc1ccc(-c2nc3cc(C(F)(F)F)ccc3n2C[C@@H]2CCCN3CCCC[C@H]23)cc1` yielded a CC50 at 96 h of 25 µM. Besides, the EC50 was 27 µM in the series with Reovirus sp.; more than 100 µM in the series with Yellow fever virus; more than 100 µM in [2]; more than 100 µM with Human alphaherpesvirus 1; more than 100 µM in the series on Coxsackievirus B5; more than 100 µM in [6]. Further, the EC50 (in the series on Vaccinia virus; in series [7]; with Poliovirus 1; in [8]) was more than 100 µM throughout. In addition, the 50% cytotoxic concentration (CC50) is more than 100 µM in series [3], 75 µM in [4] and 65 µM in series [5].

In series [1], `CCN(CC)CCCn1c(-c2ccc(OC)cc2)nc2cc(C(F)(F)F)ccc21` showed a CC50 at 96 h of more than 100 µM. Further, the concentration giving a half-maximal response (EC50) (in the series on Reovirus sp.; with Yellow fever virus; in series [2]; in the series with Human alphaherpesvirus 1; in the series on Coxsackievirus B5; in [6]) was more than 100 µM throughout. Also, the EC50 (in the series on Vaccinia virus; in series [7]; in the series with Poliovirus 1; in [8]) was more than 100 µM in each case. The values for the CC50 in series [3], in [4] and in [5] were more than 100 µM, more than 100 µM and 76 µM, respectively.

With `c1ccc2[nH]c(C[C@@H]3CCCN4CCCC[C@H]34)nc2c1`, the half-maximal cytotoxic concentration (CC50) at 96 h in series [1] stood at 17 µM. For the same molecule, the 50% effective concentration (EC50) is more than 100 µM in the series with Reovirus sp.; more than 100 µM in the series with Yellow fever virus; 34 µM in series [2]; more than 100 µM in the series with Human alphaherpesvirus 1; more than 100 µM in the series with Coxsackievirus B5; more than 100 µM in series [6]. For the same molecule, the EC50 (with Vaccinia virus; in [7]; with Poliovirus 1; in series [8]) was more than 100 µM in each case. Moreover, the half-maximal cytotoxic concentration (CC50) in series [3] is more than 100 µM; in series [4], more than 100 µM; in series [5], 78 µM.

With `COCCn1c(-c2ccc(OC)cc2)nc2cc(C(F)(F)F)ccc21`, the midpoint of cytotoxicity in series [1], the CC50 at 96 h, lay at 80 µM. Also, the 50% effective concentration (EC50) (in the series on Reovirus sp.; with Yellow fever virus; in series [2]; in the series with Human alphaherpesvirus 1; with Coxsackievirus B5; in [6]) was more than 100 µM throughout. The EC50 (in the series with Vaccinia virus; in series [7]; in the series on Poliovirus 1; in series [8]) was more than 100 µM each time. Moreover, the CC50 in series [3], in [4] and in [5] was more than 100 µM in each case.

`c1ccc2[nH]c(CCCC3NCC4CNCC3C4)nc2c1` (stereo not drawn) registered a CC50 at 96 h in [1] of more than 100 µM. Moreover, the half-maximal effective concentration (EC50) (with Reovirus sp.; in the series on Yellow fever virus; in series [2]; in the series with Human alphaherpesvirus 1; in the series with Coxsackievirus B5; in series [6]) was more than 100 µM in each case. Besides, the EC50 (in the series with Vaccinia virus; in [7]; in the series with Poliovirus 1; in series [8]) was more than 100 µM throughout. For the same molecule, the CC50 in [3], in series [4] and in series [5] was more than 100 µM in each case.

`CC(CC(=O)O)n1c(-c2ccccc2)nc2ccccc21` (stereo not drawn) showed a half-maximal cytotoxic concentration (CC50) at 96 h in [1] of more than 100 µM. Further, the EC50 (with Reovirus sp.; with Yellow fever virus; in series [2]; in the series with Human alphaherpesvirus 1; in the series with Coxsackievirus B5; in series [6]) was more than 100 µM each time. In addition, the concentration for a half-maximal effect (EC50) (in the series on Vaccinia virus; in series [7]; in the series on Poliovirus 1; in [8]) was more than 100 µM each time. Also, the 50% cytotoxic concentration (CC50) in series [3], in series [4] and in series [5] was more than 100 µM throughout.

The molecule `Clc1ccc(Cc2nc3cc(Cl)c(Cl)cc3[nH]2)cc1` gave a CC50 at 96 h in series [1] of 37 µM. The concentration giving a half-maximal response (EC50) (in the series on Reovirus sp.; with Yellow fever virus; in [2]; in the series on Human alphaherpesvirus 1; in the series on Coxsackievirus B5; in [6]) was more than 100 µM each time. Also, the EC50 (in the series with Vaccinia virus; in series [7]; in the series with Poliovirus 1; in series [8]) was more than 100 µM throughout. In addition, the CC50 in series [3] was 9 µM; in [4], 71 µM; in series [5], more than 100 µM.

Molecule `CC(=O)Nc1ccc(Cc2nc3ccccc3[nH]2)cc1` had a CC50 at 96 h in series [1] of more than 100 µM. Besides, the EC50 (with Reovirus sp.; with Yellow fever virus; in series [2]; with Human alphaherpesvirus 1; with Coxsackievirus B5; in series [6]) was more than 100 µM in each case. Besides, the EC50 (in the series with Vaccinia virus; in [7]; in the series with Poliovirus 1; in [8]) was more than 100 µM in each case. In addition, the half-maximal cytotoxic concentration (CC50) in [3], in series [4] and in series [5] was more than 100 µM each time.

The CC50 is the concentration giving 50% cytotoxicity. In general, EC50 refers to the midpoint of the concentration-response curve.
